Tests used:
[1] = target: T1, Muscarinic acetylcholine receptor M1 (Homo sapiens) (UniProt P11229); assay: Displacement of [3H]pirenzepine from recombinant human muscarinic M1 receptor at 1 uM after 60 mins by scintillation counting relative to control
T1 sequence (whole entry): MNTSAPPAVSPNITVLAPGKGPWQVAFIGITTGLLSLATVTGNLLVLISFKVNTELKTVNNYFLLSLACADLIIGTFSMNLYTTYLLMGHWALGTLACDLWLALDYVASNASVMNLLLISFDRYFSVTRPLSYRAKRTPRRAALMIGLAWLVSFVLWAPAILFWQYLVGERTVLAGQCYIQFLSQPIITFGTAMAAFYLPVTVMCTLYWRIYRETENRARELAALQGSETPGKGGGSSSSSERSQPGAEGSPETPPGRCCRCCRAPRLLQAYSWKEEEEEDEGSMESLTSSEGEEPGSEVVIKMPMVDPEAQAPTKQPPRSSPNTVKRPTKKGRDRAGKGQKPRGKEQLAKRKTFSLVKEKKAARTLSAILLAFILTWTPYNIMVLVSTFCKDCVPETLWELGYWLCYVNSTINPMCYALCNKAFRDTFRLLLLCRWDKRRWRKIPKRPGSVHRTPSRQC

[2] = Tmax in Wistar rat at 10 mg/kg, po administered as single dose by LC/MS analysis; type: ADME, organism-based; conditions: in vivo
Procedure, shortened: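 Male Wistar rats (229–272 g), fasted 16 h before and 4 h after dosing, given 10 mg/kg orally in water. Four rats per time point at 15 min, 30 min, 1, 2, 4 and 8 h. Plasma (K3EDTA) and brain homogenate collected and analysed by LC-MS/MS.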

[3] = target: 5-hydroxytryptamine receptor 7 (Homo sapiens, UniProt P34969); assay: Displacement of [3H]-5-CT from human 5HT7BR expressed in HEK293 cell membranes after 1 hr by microbeta counting method
Procedure, shortened: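 HEK293 (5-HT1A, 5-HT6, 5-HT7b, D2L) or CHO-K1 (5-HT2A) membranes, all Tris–HCl with 4 mM MgCl2 plus receptor-specific EDTA/pargyline/ascorbate (D2L adds NaCl, KCl, CaCl2). Nonspecific binding: 10 μM 5-HT (5-HT1A, 5-HT7), chlorpromazine (5-HT2A), methiothepine (5-HT6), haloperidol (D2L). Triplicate, 7–8 concentrations (10⁻¹¹–10⁻⁴ M), filtration; Ki via Cheng–Prusoff, mean of three experiments. Incubation 1 h 37 °C; 5-HT1A 1 h and 5-HT2A 1.5 h, room temperature.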

[4] = target: Histamine H3 receptor (Homo sapiens) (UniProt Q9Y5N1); assay: Displacement of [3H]Nalpha-Me-histamine from recombinant human histamine H3 receptor at 1 uM after 60 mins by scintillation counting relative to control
hERG (KCNH2) = hERG (KCNH2) (Homo sapiens, UniProt Q12809); assay: Displacement of [3H]Dofetilide from recombinant human ERG at 1 uM after 60 mins by scintillation counting relative to control; conditions: probe [3H]Dofetilide
[5] = target: D(3) dopamine receptor (Homo sapiens) (UniProt P35462); assay: Displacement of [3H]methyl-spiperone from recombinant human dopamine D3 receptor at 1 uM after 60 mins by scintillation counting relative to control
[6] = target: T2, alpha-1 adrenergic receptor (Rattus norvegicus, UniProt P15823+P23944+P43140); assay: Displacement of [3H]prazosin from rat brain alpha-1 adrenergic receptor at 1 uM after 60 mins by scintillation counting relative to control; conditions: rat brain alpha-1 adrenergic receptor preparation, probe [3H]prazosin
T2 sequence (P15823 whole entry): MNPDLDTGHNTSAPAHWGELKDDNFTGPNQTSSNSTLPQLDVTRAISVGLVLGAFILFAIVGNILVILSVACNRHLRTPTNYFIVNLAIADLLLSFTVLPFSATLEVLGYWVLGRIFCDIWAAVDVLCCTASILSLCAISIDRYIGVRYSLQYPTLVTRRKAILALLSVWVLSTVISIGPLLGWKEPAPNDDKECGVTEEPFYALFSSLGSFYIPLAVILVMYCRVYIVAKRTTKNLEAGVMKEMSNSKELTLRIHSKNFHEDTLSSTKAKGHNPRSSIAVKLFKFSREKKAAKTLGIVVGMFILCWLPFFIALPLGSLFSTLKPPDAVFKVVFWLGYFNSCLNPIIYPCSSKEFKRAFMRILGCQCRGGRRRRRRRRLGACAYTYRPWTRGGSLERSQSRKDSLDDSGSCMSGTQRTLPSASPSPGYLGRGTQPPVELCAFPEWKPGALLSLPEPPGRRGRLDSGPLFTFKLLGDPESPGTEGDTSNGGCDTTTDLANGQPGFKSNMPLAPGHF
T2 sequence (P23944 whole entry): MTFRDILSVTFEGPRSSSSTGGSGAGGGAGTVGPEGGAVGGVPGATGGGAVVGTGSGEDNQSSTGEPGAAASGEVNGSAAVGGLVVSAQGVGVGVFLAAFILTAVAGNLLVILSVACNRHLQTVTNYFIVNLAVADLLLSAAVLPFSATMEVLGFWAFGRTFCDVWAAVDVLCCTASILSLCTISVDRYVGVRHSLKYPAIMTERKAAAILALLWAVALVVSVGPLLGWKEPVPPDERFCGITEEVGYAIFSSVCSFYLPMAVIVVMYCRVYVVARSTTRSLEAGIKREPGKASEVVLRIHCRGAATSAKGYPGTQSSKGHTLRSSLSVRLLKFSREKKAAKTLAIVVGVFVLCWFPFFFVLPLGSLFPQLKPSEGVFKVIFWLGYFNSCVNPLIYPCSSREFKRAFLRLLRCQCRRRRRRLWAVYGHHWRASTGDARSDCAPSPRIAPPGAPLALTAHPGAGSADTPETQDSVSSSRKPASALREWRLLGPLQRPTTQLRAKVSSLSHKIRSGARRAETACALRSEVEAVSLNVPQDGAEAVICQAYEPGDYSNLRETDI
T2 sequence (P43140 whole entry): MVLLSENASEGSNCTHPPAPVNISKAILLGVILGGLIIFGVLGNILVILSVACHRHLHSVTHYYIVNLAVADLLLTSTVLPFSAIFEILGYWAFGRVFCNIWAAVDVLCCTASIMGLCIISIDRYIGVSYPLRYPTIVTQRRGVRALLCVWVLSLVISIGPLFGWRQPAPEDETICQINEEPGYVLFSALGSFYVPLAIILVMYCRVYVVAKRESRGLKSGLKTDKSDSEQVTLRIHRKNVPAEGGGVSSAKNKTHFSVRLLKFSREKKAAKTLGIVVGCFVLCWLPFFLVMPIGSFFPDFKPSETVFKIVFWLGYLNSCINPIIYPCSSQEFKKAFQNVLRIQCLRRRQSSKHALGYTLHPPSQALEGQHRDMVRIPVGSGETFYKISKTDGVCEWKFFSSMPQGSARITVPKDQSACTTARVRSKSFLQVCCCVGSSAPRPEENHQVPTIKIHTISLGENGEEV

[7] = target: Sodium-dependent serotonin transporter (Homo sapiens) (UniProt P31645); assay: Displacement of [3H]imipramine from recombinant human SERT at 1 uM after 60 mins by scintillation counting relative to control
Sodium-dependent serotonin transporter (Homo sapiens), sequence (P31645 whole entry, looked up): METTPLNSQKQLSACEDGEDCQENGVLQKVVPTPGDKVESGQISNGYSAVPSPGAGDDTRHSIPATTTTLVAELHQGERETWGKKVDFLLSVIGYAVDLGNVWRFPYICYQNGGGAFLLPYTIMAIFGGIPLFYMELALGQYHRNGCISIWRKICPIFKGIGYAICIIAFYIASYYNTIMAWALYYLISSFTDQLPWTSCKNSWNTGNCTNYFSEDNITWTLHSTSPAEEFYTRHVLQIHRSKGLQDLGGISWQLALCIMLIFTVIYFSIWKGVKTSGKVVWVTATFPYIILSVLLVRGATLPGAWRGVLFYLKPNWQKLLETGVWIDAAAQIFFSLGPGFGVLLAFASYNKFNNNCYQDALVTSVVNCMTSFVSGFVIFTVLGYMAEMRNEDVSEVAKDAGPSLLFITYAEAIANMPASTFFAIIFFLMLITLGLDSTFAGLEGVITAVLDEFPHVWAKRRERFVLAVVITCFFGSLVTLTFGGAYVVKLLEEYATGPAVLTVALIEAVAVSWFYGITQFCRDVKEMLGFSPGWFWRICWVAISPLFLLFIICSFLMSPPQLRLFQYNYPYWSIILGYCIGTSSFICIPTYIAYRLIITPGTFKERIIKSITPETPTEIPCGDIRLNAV

D(3) dopamine receptor (Homo sapiens), sequence (P35462 whole entry): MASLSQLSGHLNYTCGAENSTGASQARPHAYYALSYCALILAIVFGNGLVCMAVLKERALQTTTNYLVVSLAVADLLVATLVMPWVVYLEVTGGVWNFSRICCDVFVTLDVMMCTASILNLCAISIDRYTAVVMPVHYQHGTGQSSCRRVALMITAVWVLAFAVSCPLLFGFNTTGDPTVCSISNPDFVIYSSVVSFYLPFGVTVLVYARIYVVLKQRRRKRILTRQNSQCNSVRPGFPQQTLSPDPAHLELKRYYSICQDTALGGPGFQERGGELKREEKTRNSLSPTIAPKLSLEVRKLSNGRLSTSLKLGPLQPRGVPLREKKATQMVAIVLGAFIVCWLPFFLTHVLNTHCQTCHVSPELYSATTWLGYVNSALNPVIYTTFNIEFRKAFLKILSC
5-hydroxytryptamine receptor 7, sequence (P34969 whole entry): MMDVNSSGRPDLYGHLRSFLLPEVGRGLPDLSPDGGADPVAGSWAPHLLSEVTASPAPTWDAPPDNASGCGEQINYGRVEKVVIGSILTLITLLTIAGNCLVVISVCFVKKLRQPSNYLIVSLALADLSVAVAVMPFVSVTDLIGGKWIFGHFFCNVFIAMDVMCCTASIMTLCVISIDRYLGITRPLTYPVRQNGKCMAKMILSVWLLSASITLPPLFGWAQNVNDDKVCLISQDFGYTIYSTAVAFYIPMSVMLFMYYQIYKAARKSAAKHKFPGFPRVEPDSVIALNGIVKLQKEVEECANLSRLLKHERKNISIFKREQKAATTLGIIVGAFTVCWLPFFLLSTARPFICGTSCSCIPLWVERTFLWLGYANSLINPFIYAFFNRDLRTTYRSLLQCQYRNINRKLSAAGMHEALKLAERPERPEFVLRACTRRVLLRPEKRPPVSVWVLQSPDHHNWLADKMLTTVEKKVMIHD
Histamine H3 receptor (Homo sapiens), sequence (Q9Y5N1 whole entry): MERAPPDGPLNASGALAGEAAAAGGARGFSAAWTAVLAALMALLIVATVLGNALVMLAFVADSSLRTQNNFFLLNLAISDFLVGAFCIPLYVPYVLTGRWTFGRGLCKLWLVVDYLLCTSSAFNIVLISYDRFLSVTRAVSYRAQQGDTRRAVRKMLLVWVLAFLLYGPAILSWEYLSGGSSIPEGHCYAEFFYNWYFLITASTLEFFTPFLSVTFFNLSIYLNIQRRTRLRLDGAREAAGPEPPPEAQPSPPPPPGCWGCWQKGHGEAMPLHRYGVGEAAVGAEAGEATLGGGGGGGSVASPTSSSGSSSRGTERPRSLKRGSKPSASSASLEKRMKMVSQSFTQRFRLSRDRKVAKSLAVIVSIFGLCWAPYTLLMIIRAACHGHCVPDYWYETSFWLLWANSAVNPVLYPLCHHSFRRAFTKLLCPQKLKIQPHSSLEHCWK
hERG (KCNH2), sequence (Q12809 whole entry): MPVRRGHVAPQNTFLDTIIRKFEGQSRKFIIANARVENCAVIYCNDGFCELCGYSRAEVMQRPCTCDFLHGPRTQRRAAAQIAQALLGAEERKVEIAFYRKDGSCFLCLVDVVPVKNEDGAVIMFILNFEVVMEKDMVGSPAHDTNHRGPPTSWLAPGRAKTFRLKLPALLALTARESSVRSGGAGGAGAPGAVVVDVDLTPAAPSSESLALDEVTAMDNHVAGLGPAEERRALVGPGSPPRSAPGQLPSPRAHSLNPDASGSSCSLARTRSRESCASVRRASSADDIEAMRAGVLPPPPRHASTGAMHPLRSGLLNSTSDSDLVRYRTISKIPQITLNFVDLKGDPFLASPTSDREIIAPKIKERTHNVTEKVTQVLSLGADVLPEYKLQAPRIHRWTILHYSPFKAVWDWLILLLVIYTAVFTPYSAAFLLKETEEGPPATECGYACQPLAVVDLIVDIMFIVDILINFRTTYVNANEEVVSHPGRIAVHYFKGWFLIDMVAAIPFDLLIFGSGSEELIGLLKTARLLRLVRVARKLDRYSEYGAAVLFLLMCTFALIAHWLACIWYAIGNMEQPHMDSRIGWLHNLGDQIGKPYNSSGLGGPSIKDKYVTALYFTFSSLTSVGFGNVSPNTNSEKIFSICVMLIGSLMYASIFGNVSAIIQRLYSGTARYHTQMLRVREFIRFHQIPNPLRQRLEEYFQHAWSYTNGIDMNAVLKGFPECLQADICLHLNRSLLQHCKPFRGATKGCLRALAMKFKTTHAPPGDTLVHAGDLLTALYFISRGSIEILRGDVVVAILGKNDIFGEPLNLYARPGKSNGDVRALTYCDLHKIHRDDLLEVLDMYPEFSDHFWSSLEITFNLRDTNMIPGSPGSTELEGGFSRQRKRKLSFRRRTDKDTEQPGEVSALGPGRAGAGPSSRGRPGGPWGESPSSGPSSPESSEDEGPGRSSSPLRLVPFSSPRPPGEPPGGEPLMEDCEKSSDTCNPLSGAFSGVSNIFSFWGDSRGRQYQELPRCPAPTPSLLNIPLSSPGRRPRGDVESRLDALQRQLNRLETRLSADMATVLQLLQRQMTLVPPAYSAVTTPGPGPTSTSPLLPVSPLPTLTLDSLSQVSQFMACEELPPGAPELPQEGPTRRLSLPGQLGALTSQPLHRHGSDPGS

inhibition [1]: 3%
Tmax [2]: 15 min
Ki [3]: 12.3 µM
inhibition [4]: 1.6%
inhibition [5]: 18%
inhibition at 1 h, 1 µM [6]: 0.2%
inhibition [7]: 1.9%
Structure (SMILES): CCc1nc2c(N3CCNCC3)ccnc2n1Cc1cccc(F)c1
inhibition at 1 h, 1 µM (hERG (KCNH2)): -6.1%
